Measured values: ChEMBL document CHEMBL1806413, “New C-23 modified of silybin and 2,3-dehydrosilybin: synthesis and preliminary evaluation of antioxidant properties” (Bioorg Med Chem Lett, 2011)
The source made the active and inactive calls. The calls are words filed in the database; no cut-off is given here.

How the values were obtained:
[1] = test system: Rat1; experiment: Antioxidant activity in rat immortalized Rat1 cells assessed as inhibition of hydrogen peroxide-induced reactive oxygen species production by measuring conversion of 2',7'-dichlorofluorescin diacetate into 2',7'-dichlorofluorescein at 30 uM treated 48 hrs before H2O2 challenge measured after 15 mins by fluorescence assay; assay type: functional, cell-based
In short: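 Immortalized rat fibroblasts pre-treated 48 h with compound (30 μM), then exposed to 100 μM H2O2 for 15 min; intracellular ROS read as DCF fluorescence from DCFH-DA oxidation. Basal (no H2O2) levels also measured. Values expressed as % of fluorescence in untreated control cells (set at 100).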

[2] = test system: Rat1; experiment: Cytotoxicity against rat immortalized Rat1 cells assessed as reduction of cell viability at 30 uM after 48 hrs by MTT assay; assay type: cell-based; settings: rat1, 48 h
In short: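 Exponentially growing rat fibroblasts given compound at 30 μM; viability assessed by MTT test after 48 h.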

[3] = test system: Rat1; experiment: Cytotoxicity against rat immortalized Rat1 cells after 48 hrs by MTT assay; assay type: cell-based; settings: for IC50: Rattus norvegicus, Rat1, 48 h; for Activity: rat, rat1, 48 h

COc1cc(C2Oc3cc(-c4oc5cc(O)cc(O)c5c(=O)c4O)ccc3OC2CO)ccc1O (mixture of isomers) [DEHYDROSILYLBIN]
inhibition [1]: Active
Activity [2]: Non-toxic
IC50 [3]: 155 µM
Activity [3]: Dose-dependent effect

COc1cc(C2Oc3cc([C@H]4Oc5cc(O)cc(O)c5C(=O)[C@@H]4O)ccc3OC2CO)ccc1O (mixture of isomers) [SILIBININ]
inhibition [1]: Active
Activity [2]: Non-toxic
IC50 [3]: 162 µM
Activity [3]: Dose-dependent effect
